In brackets after ≈: the same amount, converted by molar mass.
Key:
Vero [1] = assay: Minimum inhibitory concentration required to reduce parainfluenza virus-3 induced cytopathogenicity by 50% in african green monkey (VeroB) cells; assay type: functional, Human respirovirus 3; settings: Chlorocebus sabaeus
In short: (§1)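 Cell cultures (PRK, HeLa or Vero B) are infected at 100 × CCID50. Cytopathogenicity is recorded once it reaches completion in the untreated virus-infected controls. The minimum inhibitory concentration is given in μg/mL.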

Nucleic Acid [2] = assay: Association constant against polynucleotide poly (dG-dC); assay type: nucleic-acid assay
In short: (§2)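 Competition with ethidium bromide binding at 25 °C in 0.01 M cacodylate buffer, pH 7.0, with 1.26 μM ethidium bromide and 1 μM polynucleotide. Bound ethidium is estimated from its fluorescence increase (V = 34 for poly(dA-dT), 25 for poly(dG-dC)). IC50 for 50% ethidium displacement comes from a fitted competition sigmoid. Kapp is calculated from IC50 assuming a binding size of four base pairs.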

Sindbis virus = assay: Minimum inhibitory concentration required to reduce Sindbis virus induced cytopathogenicity by 50% in african green monkey (VeroB) cells; assay type: functional; in short: as §1
Human alphaherpesvirus 2 = assay: Minimum inhibitory concentration required to reduce herpes simplex virus-2(G) induced cytopathogenicity by 50% in primary rabbit kidney cells (PRK); assay type: functional; in short: as §1
Vero [3] = assay: Minimum inhibitory concentration required to reduce Coxsackie virus B4 induced cytopathogenicity by 50% in african green monkey (VeroB) cells; assay type: functional, Coxsackievirus B4; settings: Chlorocebus sabaeus; in short: as §1
[4] = test system: Vesicular stomatitis virus; assay: Minimum inhibitory concentration required to reduce vesicular stomatitis virus induced cytopathogenicity by 50% in primary rabbit kidney cells (PRK); assay type: functional
Vero [5] = assay: Minimum cytotoxic concentration required to cause a microscopically detectable alteration of normal cell morphology and show antiviral activity in african green monkey (Vero B) cells; assay type: functional; settings: Chlorocebus sabaeus
HeLa [6] = assay: Minimum inhibitory concentration required to reduce Coxsackie virus B4 induced cytopathogenicity by 50% in HeLa cells; assay type: functional; settings: Homo sapiens; in short: as §1
HeLa [7] = assay: Minimum cytotoxic concentration required to cause a microscopically detectable alteration of normal cell morphology and show antiviral activity in HeLa cells; assay type: functional; settings: Homo sapiens
In short: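 HeLa cell cultures exposed to compound for the same duration as the antiviral assay, then examined microscopically. The minimum cytotoxic concentration is the lowest level causing detectable alteration of normal cell morphology. Values are in μg/mL.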

[8] = Dose required to inhibit Human T-Lymphoblast (Molt/4F) cell proliferation by 50%; assay type: functional; settings: read-out: CD50 (the source's name)
Human alphaherpesvirus 1 = assay: Minimum inhibitory concentration required to reduce herpes simplex virus-1 (KOS) induced cytopathogenicity by 50% in primary rabbit kidney cells(PRK); assay type: functional; in short: as §1
Oryctolagus cuniculus = species: Oryctolagus cuniculus; assay: Minimum cytotoxic concentration required to cause a microscopically detectable alteration of normal cell morphology and show antiviral activity in primary rabbit kidney (PRK) cells; assay type: functional
Raji = assay: Dose required to inhibit Human B-Lymphoblast (Raji) cell proliferation by 50%; assay type: functional; settings: read-out: CD50 (the source's name)
[9] = test system: Mammalian orthoreovirus 1; assay: Minimum inhibitory concentration required to reduce reovirus-1 induced cytopathogenicity by 50% in african green monkey (VeroB)cells; assay type: functional; in short: as §1
Semliki Forest virus = assay: Minimum inhibitory concentration required to reduce semliki forest virus induced cytopathogenicity by 50% in african green monkey (VeroB) cells; assay type: functional; in short: as §1
L1210 = assay: Dose required to inhibit Murine leukemia (L1210) cell proliferation by 50%; assay type: functional; settings: Mus musculus, read-out: CD50 (the source's name)
FM3A = assay: In vitro inhibition of FM3A (murine mammary carcinoma) cell proliferation.; assay type: functional; settings: Mus musculus, read-out: CD50 (the source's name)
Nucleic Acid [10] = assay: Ratio of association constant of poly (dA-dT) and poly (dG-dC); assay type: nucleic-acid assay
In short: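 Kapp for poly(dA-dT) and for poly(dG-dC) is each determined by ethidium bromide competition in 0.01 M cacodylate, pH 7.0, 25 °C, with 1.26 μM ethidium and 1 μM polynucleotide. IC50 comes from a fitted competition sigmoid and is converted to Kapp assuming a four-base-pair binding size. The ratio is taken between the two polynucleotides.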

Nucleic Acid [11] = assay: Association constant against the polynucleotide poly (dA-dT).; assay type: nucleic-acid assay; in short: as §2

Structure (SMILES) | MIC (Vero [1]) | K app (Nucleic Acid [2]) | MIC (Sindbis virus) | MIC (Human alphaherpesvirus 2) | MIC (Vero [3]) | MIC [4] | MCC (Vero [5]) | MIC (HeLa [6]) | MCC (HeLa [7]) | CC50 [8] | MIC (Human alphaherpesvirus 1) | MCC (Oryctolagus cuniculus) | CC50 (Raji) | MIC [9] | MIC (Semliki Forest virus) | CC50 (L1210) | CC50 (FM3A) | Ratio (Nucleic Acid [10]) | K app (Nucleic Acid [11])
CC(NC(=O)c1cc(NC(=O)c2cc([N+](=O)[O-])cn2C)cn1C)C(=O)NC(C)C(=O)OC(C)(C)C (centres undefined) | > 200 µg/mL | 20000 M⁻¹ | > 100 µg/mL | > 200 µg/mL | > 200 µg/mL | > 100 µg/mL | > 200 µg/mL | > 200 µg/mL | > 400 µg/mL | 29 µg/mL (≈ 59.1 µM) | > 100 µg/mL | >400 µg/mL | 33 µg/mL (≈ 67.3 µM) | > 200 µg/mL | > 200 µg/mL | 28.8 µg/mL (≈ 58.7 µM) | 27.2 µg/mL (≈ 55.5 µM) | 0.033 | 650 M⁻¹
Cn1cc([N+](=O)[O-])cc1C(=O)NCCC(=N)N | > 200 µg/mL | < 100 M⁻¹ | > 200 µg/mL | > 200 µg/mL | > 200 µg/mL | > 400 µg/mL | > 400 µg/mL | > 400 µg/mL | > 400 µg/mL | > 50 µg/mL | > 200 µg/mL | >400 µg/mL | > 50 µg/mL | > 200 µg/mL | > 200 µg/mL | > 50 µg/mL | – | – | < 100 M⁻¹
Cn1cc(NC(=O)CNC(=N)N)cc1C(=O)NCCCNCCCCN | > 200 µg/mL | – | > 400 µg/mL | > 400 µg/mL | > 400 µg/mL | > 400 µg/mL | > 400 µg/mL | > 400 µg/mL | > 400 µg/mL | > 200 µg/mL | > 400 µg/mL | >400 µg/mL | > 200 µg/mL | > 200 µg/mL | > 400 µg/mL | > 200 µg/mL | > 200 µg/mL | 5.26 | –
C[C@H](NC(=O)c1cc(NC(=O)c2cc(NC(=O)CNC(=N)N)cn2C)cn1C)C(=O)N[C@@H](C)C(=O)N[C@@H](C)C(=O)OC(C)(C)C | > 400 µg/mL | 3300 M⁻¹ | > 400 µg/mL | > 100 µg/mL | > 200 µg/mL | > 200 µg/mL | > 400 µg/mL | > 400 µg/mL | > 400 µg/mL | > 100 µg/mL | > 100 µg/mL | 400 µg/mL | > 100 µg/mL | > 200 µg/mL | > 400 µg/mL | > 100 µg/mL | > 100 µg/mL | 6.06 | 20000 M⁻¹
Cn1c(C(=O)NCCC(=N)N)ccc1[N+](=O)[O-] | 100 µg/mL (≈ 418 µM) | < 100 M⁻¹ | > 200 µg/mL | > 100 µg/mL | > 100 µg/mL | > 400 µg/mL | > 400 µg/mL | > 400 µg/mL | > 400 µg/mL | > 50 µg/mL | > 200 µg/mL | >400 µg/mL | > 50 µg/mL | > 100 µg/mL | > 200 µg/mL | > 50 µg/mL | – | – | < 100 M⁻¹
Cn1cc([N+](=O)[O-])cc1C(=O)O | > 400 µg/mL | – | > 400 µg/mL | > 400 µg/mL | > 200 µg/mL | > 400 µg/mL | > 400 µg/mL | > 400 µg/mL | > 400 µg/mL | > 100 µg/mL | > 400 µg/mL | >400 µg/mL | > 100 µg/mL | > 400 µg/mL | > 400 µg/mL | > 100 µg/mL | > 100 µg/mL | – | –
COC(=O)c1ccc([N+](=O)[O-])n1C | > 100 µg/mL | – | > 400 µg/mL | > 400 µg/mL | > 200 µg/mL | > 400 µg/mL | 400 µg/mL | > 400 µg/mL | 400 µg/mL | 66 µg/mL (≈ 358 µM) | > 400 µg/mL | >400 µg/mL | 62.4 µg/mL (≈ 339 µM) | > 200 µg/mL | > 400 µg/mL | 28 µg/mL (≈ 152 µM) | 84.7 µg/mL (≈ 460 µM) | – | –
CC(NC(=O)c1cc(NC(=O)c2cc(NC(=O)CNC(=N)N)cn2C)cn1C)C(=O)O (centres undefined) | > 200 µg/mL | < 100 M⁻¹ | > 200 µg/mL | > 200 µg/mL | > 200 µg/mL | > 200 µg/mL | > 200 µg/mL | > 200 µg/mL | > 200 µg/mL | > 100 µg/mL | > 200 µg/mL | >200 µg/mL | > 100 µg/mL | > 200 µg/mL | > 200 µg/mL | > 100 µg/mL | > 100 µg/mL | – | < 100 M⁻¹
